Test [1] relates to tumor infiltrating immune cells. Put plainly: Flow cytometry analysis of tumor-infiltrating immune cells. The format is in vivo, BALB/c mice. Particulars: CT26 tumor-bearing mice, 16 mg/kg daily, 5 days. The essentials: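 Tumor-bearing mice (n = 5) got vehicle or test compound. Tumors were cut up and digested in RPMI 1640 with 0.1% type IV collagenase and 0.01% DNase I at 37 °C for 45 min, passed through a 70 μm strainer, and red cells lysed. Cells were Fc-blocked on ice for 15 min and surface-stained on ice for 30 min. MDSCs were scored as a proportion of CD45⁺ cells (mean ± SEM).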
On the technique in general: Flow cytometry measures light scatter and fluorescence of single cells or particles in a stream.

Test [2] has as its system CT26 cells. Kind of test: SRB cell proliferation assay, CT26. The format is cell-based, murine. Particulars: gradient concentrations, 72 h.
The subject of test [3] is MC38 cells. Kind of test: SRB cell proliferation assay, MC38. It is filed as cell-based, murine. Particulars: gradient concentrations, 72 h.

On to `O=C(/C=C/c1cccnc1)NCCCCC1CCN(C(=O)c2ccccc2)CC1` [FK866], for which the “infiltrating MDSCs in CT26 tumors” value in test [1] is “did not affect”. Also, the cell growth sensitivity result in test [2] and in test [3] was “did not show the apparent growth dependency” throughout.

The record behind these values is paper PMC9214341 (Acta Pharmaceutica Sinica. B, 2021).
